pIC50, pKi: −log10 of the molar value. Some results are limits rather than exact numbers.

A short description of data set [1]: Inhibition of recombinant N-terminal GST-tagged Dengue virus 3 2'-O-MTase activity expressed in Escherichia coli BL21 by scintillation proximity assay. Further details: species or system dengue virus type 3.
Data set [2] is described as follows: Inhibition of recombinant N-terminal GST-tagged Dengue virus 3 NS5 N7-MTase F133A mutant expressed in Escherichia coli BL21 by scintillation proximity assay. Further details: species or system dengue virus type 3.
Data set [3] has as its target mRNA cap guanine-N(7) methyltransferase (Homo sapiens, UniProt O43148). Kind of data set: Inhibition of recombinant human N-terminal His-tagged RNMT (1 to 476 residues) expressed in Escherichia coli BL21 using 5'-GpppAGAACCUG-biotin-TEG-3 as substrate after 10 mins by [3H]methyl incorporation assay.
Data set [4] in a line: Inhibition of recombinant N-terminal GST-tagged Dengue virus 3 2'-O-MTase F133A mutant expressed in Escherichia coli BL21 by scintillation proximity assay. Details: species or system dengue virus type 3.
Data set [5] concerns the target DNA (cytosine-5)-methyltransferase 1 (Homo sapiens, UniProt P26358). Kind of data set: Inhibition of human DNMT1A using double-stranded hemi-DNA oligonucleotide as substrate measured after 40 mins by [3H]methyl incorporation assay.
The nature of data set [6]: Inhibition of recombinant N-terminal GST-tagged Dengue virus 3 NS5 N7-MTase activity expressed in Escherichia coli BL21 by scintillation proximity assay. Details: species or system dengue virus type 3.
Data set [7] can be described thus: Cytotoxicity against BHK cells after 8 days by CellTiter-Glo assay. It counts as cell-based, Mesocricetus auratus. The note with it: hamster. The method in brief:
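BHK cells seeded at 5,000/well, allowed 24 h recovery, then given maintenance medium (DMEM, 2% FBS, P/S) containing compound in 3-fold dilutions from 200 μM to 0.09 μM, or drug-free. Viability read by CellTiter-Glo luminescence after 8 days' exposure; CC50 calculated from curves.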

A short description of data set [8]: Selectivity index, ratio of CC50 for BHK cells to IC50 for Zika virus SMGC infected in BHK cells. It is filed as toxicity, cell-based. The note with it: hamster, BHK cells infected with Zika virus SMGC, read-out: Ratio CC50/IC50. A digest of the protocol: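 Ratio of CC50 from 8-day CellTiter-Glo viability of uninfected BHK cells (compound 200–0.09 μM) to IC50 from 8-day protection of BHK cells against 100TCID₅₀ ZIKV-induced CPE (compound from 50 μM, 3-fold dilutions), both in DMEM with 2% FBS.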

Data set [9] concerns Zika virus. In words: Antiviral activity against Zika virus SMGC infected in BHK cells assessed as inhibition of virus induced cytopathic effect after 8 days by CellTiter-Glo luminescent cell viability assay. It is filed as functional, organism-based. As to conditions: 192 h. The method in brief:
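BHK cells seeded at 5,000/well in DMEM with 10% FBS and P/S, 24 h at 37°C, 5% CO₂, then switched to maintenance medium (DMEM, 2% FBS, P/S). Vero-grown ZIKV diluted to 100TCID₅₀ added with compounds in 3-fold dilutions from 50 μM; incubated 8 days until 100% CPE; viability read by CellTiter-Glo luminescence; IC50 calculated from curves.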

Data set [10] has as its system Zika virus. In words: Potency index, ratio of EPZ004777 IC50 to test compound IC50 for Zika virus SMGC infected in BHK cells. It counts as functional.

mRNA cap guanine-N(7) methyltransferase, sequence (O43148 whole entry, the tested form may be a part): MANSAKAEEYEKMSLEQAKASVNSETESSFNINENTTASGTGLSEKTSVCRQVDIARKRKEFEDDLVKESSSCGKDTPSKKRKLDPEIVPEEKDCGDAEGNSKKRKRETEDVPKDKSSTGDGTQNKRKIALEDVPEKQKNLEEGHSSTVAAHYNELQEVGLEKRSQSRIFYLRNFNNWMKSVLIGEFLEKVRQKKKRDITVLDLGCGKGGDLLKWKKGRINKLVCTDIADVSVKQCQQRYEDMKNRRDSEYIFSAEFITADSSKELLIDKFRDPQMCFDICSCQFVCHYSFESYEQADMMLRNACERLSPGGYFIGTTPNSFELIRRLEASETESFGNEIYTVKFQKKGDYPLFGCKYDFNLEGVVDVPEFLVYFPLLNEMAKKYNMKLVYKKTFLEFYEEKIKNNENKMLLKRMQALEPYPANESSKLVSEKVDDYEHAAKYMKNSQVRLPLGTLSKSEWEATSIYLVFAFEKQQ
DNA (cytosine-5)-methyltransferase 1, sequence (P26358 whole entry): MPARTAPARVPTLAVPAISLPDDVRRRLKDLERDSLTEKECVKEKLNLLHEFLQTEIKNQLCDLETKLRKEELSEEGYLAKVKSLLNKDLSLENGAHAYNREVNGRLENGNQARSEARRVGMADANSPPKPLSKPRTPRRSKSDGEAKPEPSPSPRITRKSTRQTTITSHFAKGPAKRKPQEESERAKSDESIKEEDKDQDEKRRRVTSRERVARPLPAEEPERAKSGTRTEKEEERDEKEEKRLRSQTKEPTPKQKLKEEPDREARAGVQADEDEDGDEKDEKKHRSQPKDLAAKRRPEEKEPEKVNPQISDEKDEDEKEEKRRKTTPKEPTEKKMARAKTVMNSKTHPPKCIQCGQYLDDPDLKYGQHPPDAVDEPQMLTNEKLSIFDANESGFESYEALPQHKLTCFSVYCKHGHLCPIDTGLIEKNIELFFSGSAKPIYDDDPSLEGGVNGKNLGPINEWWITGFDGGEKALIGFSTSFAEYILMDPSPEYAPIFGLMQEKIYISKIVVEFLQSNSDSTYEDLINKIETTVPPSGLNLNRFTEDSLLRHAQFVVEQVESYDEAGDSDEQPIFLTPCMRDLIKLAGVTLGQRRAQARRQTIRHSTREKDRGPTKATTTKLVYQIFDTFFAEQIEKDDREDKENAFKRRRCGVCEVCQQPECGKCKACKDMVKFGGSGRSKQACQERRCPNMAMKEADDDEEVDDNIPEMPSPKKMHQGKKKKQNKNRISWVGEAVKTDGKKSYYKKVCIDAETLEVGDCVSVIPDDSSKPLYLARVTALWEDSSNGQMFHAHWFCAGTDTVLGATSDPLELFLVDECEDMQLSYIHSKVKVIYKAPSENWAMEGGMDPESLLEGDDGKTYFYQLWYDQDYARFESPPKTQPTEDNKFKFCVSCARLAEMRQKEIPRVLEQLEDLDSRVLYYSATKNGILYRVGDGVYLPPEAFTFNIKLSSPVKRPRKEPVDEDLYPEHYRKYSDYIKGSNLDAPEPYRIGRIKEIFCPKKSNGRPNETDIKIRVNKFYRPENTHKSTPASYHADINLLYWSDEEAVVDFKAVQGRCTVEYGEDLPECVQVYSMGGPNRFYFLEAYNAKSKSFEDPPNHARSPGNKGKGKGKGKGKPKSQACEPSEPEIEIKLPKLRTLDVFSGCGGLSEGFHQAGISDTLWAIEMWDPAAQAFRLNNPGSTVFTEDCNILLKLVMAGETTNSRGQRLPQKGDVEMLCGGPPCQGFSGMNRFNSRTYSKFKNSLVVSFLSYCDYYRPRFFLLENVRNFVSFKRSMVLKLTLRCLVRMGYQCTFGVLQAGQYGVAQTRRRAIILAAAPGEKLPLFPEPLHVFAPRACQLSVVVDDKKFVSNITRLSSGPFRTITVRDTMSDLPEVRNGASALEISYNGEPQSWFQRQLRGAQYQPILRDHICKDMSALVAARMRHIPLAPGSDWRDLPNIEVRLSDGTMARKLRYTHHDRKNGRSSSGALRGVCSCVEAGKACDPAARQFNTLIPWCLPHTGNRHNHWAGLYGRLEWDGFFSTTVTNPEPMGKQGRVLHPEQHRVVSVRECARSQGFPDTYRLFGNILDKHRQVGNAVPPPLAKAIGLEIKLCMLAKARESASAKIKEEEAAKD

As to `N[C@@H](CCSC[C@H]1O[C@@H](n2cnc3c(NCc4cccc(Cl)c4)ncnc32)[C@H](O)[C@@H]1O)C(=O)O`, the pKi was 6.62 to 8.70 in data set [1]; 5.25 to 7.36 in [2]; < 4.30 in data set [3]; 5.25 to 7.36 in [4]; < 4.30 in [5]; 6.62 to 8.70 in data set [6].

Turning to `CC(C)N(CCCNC(=O)Nc1ccc(C(C)(C)C)cc1)C[C@H]1O[C@@H](n2ccc3c(N)ncnc32)[C@H](O)[C@@H]1O`, in [7], the CC50 at 192 h is > 200 µM. Also, in [8], the selectivity ratio was > 5.68. Also, in the data set on Zika virus [9], the negative-log IC50 (pIC50) was 4.45.

For `CC(C)N(CCCNC(=O)Nc1ccc(C(F)(F)F)cc1)C[C@H]1O[C@@H](n2cnc3c(NCc4cccc(F)c4)ncnc32)[C@H](O)[C@@H]1O`, in [7], the CC50 at 192 h is 20.3 µM. For the same compound, the selectivity ratio in data set [8] turned out to be 3.14. In addition, in the data set on Zika virus [10], the “Ratio IC50” value was 5 - 7.7. For the same compound, the pIC50 in the data set on Zika virus [9] was 5.19.

`CC(C)N(CCCNC(=O)NC(C)(C)C)C[C@H]1O[C@@H](n2cnc3c(NCc4cccc(F)c4)ncnc32)[C@H](O)[C@@H]1O`: the pIC50 in the data set with Zika virus [9] is < 4.30.

Take `CC(C)N(CCCNC(=O)Nc1ccc(C(C)(C)C)cc1)C[C@H]1O[C@@H](n2cnc3c(NCc4cccc(Cl)c4)ncnc32)[C@H](O)[C@@H]1O`: in data set [7], the CC50 at 192 h worked out at 6.73 µM.

On to `CC(C)N(CCCO)C[C@H]1O[C@@H](n2cnc3c(NCc4cccc(F)c4)ncnc32)[C@H](O)[C@@H]1O`, for which, in the data set with Zika virus [9], the pIC50 was < 4.30.

As to `COc1ccc(NC(=O)NCCCN(C[C@H]2O[C@@H](n3cnc4c(NCc5cccc(F)c5)ncnc43)[C@H](O)[C@@H]2O)C(C)C)cc1`, the pIC50 in the data set with Zika virus [9] was < 4.30.

In data set [7], `CC(C)N(CCCNC(=O)Nc1ccc(F)cc1)C[C@H]1O[C@@H](n2cnc3c(NCc4cccc(Cl)c4)ncnc32)[C@H](O)[C@@H]1O` displayed a CC50 at 192 h of 20 µM. Moreover, the selectivity ratio in data set [8] stood at 1.31. Moreover, the pIC50 with Zika virus [9] was 4.82.

Take `COC(=O)CCN(C[C@H]1O[C@@H](n2cnc3c(NCc4cccc(F)c4)ncnc32)[C@H](O)[C@@H]1O)C(C)C`: in the data set with Zika virus [9], the pIC50 was < 4.30.

With `CC(C)N(CCCN)C[C@H]1O[C@@H](n2cnc3c(NCc4cccc(F)c4)ncnc32)[C@H](O)[C@@H]1O`, the pIC50 with Zika virus [9] is < 4.30.

`CC(C)N(CCCNC(=O)NC(C)(C)C)C[C@H]1O[C@@H](n2cnc3c(NCc4cccc(Cl)c4)ncnc32)[C@H](O)[C@@H]1O`: the CC50 at 192 h in [7] came to 58.5 µM. Further, in data set [8], the selectivity ratio is 2.84. The pIC50 with Zika virus [9] is 4.69.

`CC(C)N(CCCNC(=O)Nc1ccc(F)cc1)C[C@H]1O[C@@H](n2cnc3c(NCc4cccc(F)c4)ncnc32)[C@H](O)[C@@H]1O`: in the data set with Zika virus [9], the pIC50 is < 4.30.

In data set [7], `CC(C)NC[C@H]1O[C@@H](n2cnc3c(NCc4cccc(Cl)c4)ncnc32)[C@H](O)[C@@H]1O` returned a CC50 at 192 h of 29.4 µM. Also, the selectivity ratio in [8] was determined as 4.64. In the data set on Zika virus [9], the pIC50 was 5.20.

`CC(C)N(CCCNC(=O)Nc1cccc(C(F)(F)F)c1)C[C@H]1O[C@@H](n2cnc3c(NCc4cccc(F)c4)ncnc32)[C@H](O)[C@@H]1O` showed a CC50 at 192 h in data set [7] of 12.9 µM. Besides, the selectivity ratio in [8] worked out at 1.84. For the same compound, the “Ratio IC50” value in the data set with Zika virus [10] is 5 - 7.7. Moreover, the pIC50 in the data set on Zika virus [9] was 5.16.

In the case of `CC(C)N(CCCNC(=O)NC1CCCCC1)C[C@H]1O[C@@H](n2cnc3c(NCc4cccc(F)c4)ncnc32)[C@H](O)[C@@H]1O`, the pIC50 in the data set with Zika virus [9] was < 4.30.

`CC(C)N(CCCNC(=O)Nc1ccc(C(C)(C)C)cc1)C[C@H]1O[C@@H](n2cnc3c(NCc4cccc(F)c4)ncnc32)[C@H](O)[C@@H]1O` registered a CC50 at 192 h in [7] of 18.7 µM. Also, in [8], the selectivity ratio stood at 2.81. In addition, the “Ratio IC50” value in the data set on Zika virus [10] is 5 - 7.7. For the same compound, the pIC50 in the data set with Zika virus [9] was 5.18.

Turning to `CC(C)N(CCCNC(=O)Nc1cccc(C(F)(F)F)c1)C[C@H]1O[C@@H](n2cnc3c(NCc4cccc(Cl)c4)ncnc32)[C@H](O)[C@@H]1O`, in data set [7], the CC50 at 192 h is 5.88 µM. Moreover, in [8], the selectivity ratio turned out to be 1.29. Also, the “Ratio IC50” value with Zika virus [10] was 5 - 7.7. Further, the pIC50 with Zika virus [9] is 5.34.

With `COc1ccc(NC(=O)NCCCN(C[C@H]2O[C@@H](n3cnc4c(NCc5cccc(Cl)c5)ncnc43)[C@H](O)[C@@H]2O)C(C)C)cc1`, the pIC50 in the data set with Zika virus [9] is < 4.30.

As to `COC(=O)CCN(C[C@H]1O[C@@H](n2cnc3c(NCc4cccc(Cl)c4)ncnc32)[C@H](O)[C@@H]1O)C(C)C`, the pIC50 in the data set with Zika virus [9] was < 4.30.

The compound `CC(C)N(CCCNC(=O)NC1CCCCC1)C[C@H]1O[C@@H](n2cnc3c(NCc4cccc(Cl)c4)ncnc32)[C@H](O)[C@@H]1O` gave a CC50 at 192 h in data set [7] of 57.6 µM. For the same compound, in data set [8], the selectivity ratio is 4.7. For the same compound, the pIC50 in the data set on Zika virus [9] is 4.91.

`CC(C)N(CCCO)C[C@H]1O[C@@H](n2cnc3c(NCc4cccc(Cl)c4)ncnc32)[C@H](O)[C@@H]1O` gave a CC50 at 192 h in data set [7] of 70.6 µM. Further, in data set [8], the selectivity ratio worked out at 2.57. Moreover, in the data set on Zika virus [9], the pIC50 is 4.56.

On to `Cc1ccc(NC(=O)NCCCN(C[C@H]2O[C@@H](n3cnc4c(NCc5cccc(F)c5)ncnc43)[C@H](O)[C@@H]2O)C(C)C)cc1`, for which the pIC50 in the data set on Zika virus [9] is < 4.30.

Take `CC(C)NC[C@H]1O[C@@H](n2cnc3c(NCc4cccc(F)c4)ncnc32)[C@H](O)[C@@H]1O`: the CC50 at 192 h in [7] is > 200 µM. In data set [8], the selectivity ratio is > 6.67. The pIC50 in the data set with Zika virus [9] is 4.52.

Turning to `CC(C)N(CCCN)C[C@H]1O[C@@H](n2cnc3c(NCc4cccc(Cl)c4)ncnc32)[C@H](O)[C@@H]1O`, in the data set with Zika virus [9], the pIC50 is < 4.30.

`CC(C)N(CCCNC(=O)Nc1ccc(C(F)(F)F)cc1)C[C@H]1O[C@@H](n2cnc3c(NCc4cccc(Cl)c4)ncnc32)[C@H](O)[C@@H]1O`: it took 6.35 µM to reach half-maximal cytotoxicity in data set [7] (CC50 at 192 h). That is a single-digit micromolar value.

Regarding `Cc1ccc(NC(=O)NCCCN(C[C@H]2O[C@@H](n3cnc4c(NCc5cccc(Cl)c5)ncnc43)[C@H](O)[C@@H]2O)C(C)C)cc1`, it took 19.1 µM to reach half-maximal cytotoxicity in data set [7] (CC50 at 192 h). For the same compound, the selectivity ratio in data set [8] is 3.29. Moreover, the “Ratio IC50” value in the data set with Zika virus [10] was 5 - 7.7. Further, the pIC50 in the data set with Zika virus [9] is 5.24.

With `Nc1ncnc2c1ncn2[C@@H]1O[C@H](C[C@@H](N)CC[C@H](N)C(=O)O)[C@@H](O)[C@H]1O` [SINEFUNGIN], the pIC50 with Zika virus [9] was < 4.30.
